Consider four molecules from ChEMBL document CHEMBL1133638, “Synthesis and biological activity of a novel 11a-homo (cyclohexyl) prostaglandin” (J Med Chem, 2000).

Molecules are shown by their SMILES.

Experiment [1] in a line: Evaluated for its concentration at which 50% of maximal stimulation of phosphoinositide turnover was observed. It counts as functional, Mus musculus. The essentials:
(§1)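 Swiss 3T3 mouse fibroblasts with FP receptors, confluent, labelled 24-30 h at 37 °C with 1.0-1.5 μCi [3H]-myo-inositol in DMEM. Rinsed into DMEM/F-12 with 10 mM LiCl, then agonist or solvent for 60 min at 37 °C, triplicate. Stopped with ice-cold 0.1 M formic acid. Total [3H]IPs isolated on anion-exchange resin and counted.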

Experiment [2] is filed under the species Mus musculus. Kind of experiment: Evaluated for percent maximum response relative to cloprostenol (n = 105). The format is functional. In short, it runs like this: as §1
For experiment [3], the species on record is Mus musculus. Kind of experiment: Evaluated for percent maximum response relative to cloprostenol (n=2). The format is functional. The essentials: as §1
The species entered for experiment [4] is Mus musculus. Kind of experiment: Evaluated for percent maximum response relative to cloprostenol (n=11). The format is functional. The essentials: as §1

As for `O=C(O)CCC/C=C\CC1C(O)CC(O)C1/C=C/C(O)COc1cccc(Cl)c1` (stereo not drawn) [CLOPROSTENOL], in experiment [1], the half-maximal effective concentration (EC50) (commonly the concentration at which the effect is half-maximal) turned out to be 1 nM. Also, the Max response in experiment [2] is 100%.
In experiment [1], `O=C(O)CCC/C=C\C[C@@H]1[C@@H](/C=C/[C@H](O)COc2cccc(Cl)c2)[C@H](O)CC[C@@H]1O` gave an EC50 of 2750 nM. The Max response in experiment [3] was 50%.
As for `CCCCC[C@H](O)/C=C/[C@@H]1[C@@H](C/C=C\CCCC(=O)O)[C@@H](O)C[C@H]1O` [DINOPROST], the EC50 in experiment [1] amounted to 23 nM. Moreover, in experiment [4], the Max response stood at 91%.
In the case of `O=C(O)CCC/C=C\C[C@@H]1[C@@H](/C=C/[C@@H](O)COc2cccc(Cl)c2)[C@H](O)CC[C@@H]1O`, a half-maximal response in experiment [1] (EC50) required 319 nM. Moreover, in experiment [3], the Max response is 72%.
